Our source for the viability, solubility and MIC values is ChEMBL document CHEMBL2331219, “Synthesis and anti-Candida activity of novel 2-hydrazino-1,3-thiazole derivatives” (Bioorg Med Chem Lett, 2013).

≈ marks a conversion by molar mass, not a printed value.

Data set [1] is described as follows: Cytotoxicity against mouse NIH/3T3 cells assessed as cell viability at 1 ug/mL after 24 hrs by MTT assay relative to control. The data set is classed as cell-based, NIH3T3. The note with it: read-out: Activity. In short, it runs like this:
(§1)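 NIH/3T3 fibroblasts kept in DMEM with 10% fetal calf serum, penicillin/streptomycin, 37 °C, 5% CO2. Cells seeded at 2 × 10⁴ cells/mL, grown 24 h, then given compound (DMSO stock diluted in medium, final DMSO <0.1%) for 24 h. MTT at 0.5 mg/mL final added for 4 h, formazan dissolved in DMSO, absorbance read at 540 nm. Triplicate wells, mean ± SD, assay run twice.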

A short description of data set [2]: Aqueous solubility in PBS buffer at pH 7.0. The data set is classed as physicochemical.
Data set [3] deals with Nakaseomyces glabratus. Nature of the data set: Antifungal activity against voriconazole-resistant Candida glabrata clinical isolate 724 assessed as growth inhibition after 24 to 48 hrs by CLSI microbroth dilution method. The data set is classed as functional. In short, it runs like this: (§2)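 Microbroth dilution per CLSI M27-A3. Isolates subcultured for purity, incubated at 35 °C; five colonies >1 mm suspended in saline, adjusted to 0.5 × 10³ to 2.5 × 10³ in RPMI 1640 buffered to pH 7.0 with 0.165 M MOPS. Compounds diluted in RPMI to final […]. Read visually after 24 h and 48 h at 35 °C; MIC judged by turbidity against drug-free growth control.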

For data set [4], the system named is Nakaseomyces glabratus. Nature of the data set: Antifungal activity against fluconazole-resistant Candida glabrata isolate 6258 assessed as growth inhibition after 24 to 48 hrs by CLSI microbroth dilution method. The data set is classed as functional. The essentials: as §2
Data set [5] relates to Candida albicans. Nature of the data set: Antifungal activity against caspofungin-resistant Candida albicans assessed as growth inhibition after 24 to 48 hrs by CLSI microbroth dilution method.
The test system of data set [6] is Candida albicans. Put plainly: Antifungal activity against fluconazole-resistant Candida albicans clinical isolate 5.O.A assessed as growth inhibition after 24 to 48 hrs by CLSI microbroth dilution method. The data set is classed as functional. In short, it runs like this:
as §2

For data set [7], the system named is Candida albicans. Put plainly: Antifungal activity against azole-resistant Candida albicans clinical isolate 7.O.A assessed as growth inhibition after 24 to 48 hrs by CLSI microbroth dilution method. It is filed as functional. The essentials:
as §2

Data set [8] is described as follows: Cytotoxicity against mouse NIH/3T3 cells assessed as cell viability at 31.3 ug/mL after 24 hrs by MTT assay relative to control. The data set is classed as cell-based, NIH3T3. Particulars: read-out: Activity. The essentials: as §1
Data set [9] can be described thus: Cytotoxicity against mouse NIH/3T3 cells assessed as cell viability at 0.5 ug/mL after 24 hrs by MTT assay relative to control. It is filed as cell-based, NIH3T3. The note with it: read-out: Activity. In short, it runs like this: as §1
In data set [10] the test system is Candida parapsilosis. Nature of the data set: Antifungal activity against anidulafungin-resistant Candida parapsilosis isolate 22019 assessed as growth inhibition after 24 to 48 hrs by CLSI microbroth dilution method. It is filed as functional. The note with it: Lodderomyces parapsilosis. In short, it runs like this:
as §2

The subject of data set [11] is Candida parapsilosis. Put plainly: Antifungal activity against anidulafungin-resistant Candida parapsilosis ANF8 assessed as growth inhibition after 24 to 48 hrs by CLSI microbroth dilution method. The data set is classed as functional. Particulars: Lodderomyces parapsilosis. In short, it runs like this:
as §2

Data set [12] is described as follows: Cytotoxicity against mouse NIH/3T3 cells assessed as cell viability at 62.5 ug/mL after 24 hrs by MTT assay relative to control. The data set is classed as cell-based, NIH3T3. Particulars: read-out: Activity. In short, it runs like this:
as §1

The test system of data set [13] is Nakaseomyces glabratus. Put plainly: Antifungal activity against voriconazole-resistant Candida glabrata clinical isolate 730 assessed as growth inhibition after 24 to 48 hrs by CLSI microbroth dilution method. It is filed as functional. In short, it runs like this:
as §2

Consider `C/C(=N\Nc1nc([C@H](C)N)cs1)c1ccc2c(c1)CCC2`, for which the viability at 24 h, 1 ug/mL in [1] was 92.6%. For the same compound, in data set [2], the concentration in solution (solubility) was 700 µM (≈ 210 µg/mL). Besides, the MIC with Nakaseomyces glabratus [3] was 8 µg/mL (≈ 26.6 µM); with Nakaseomyces glabratus [4], 0.125 µg/mL (≈ 0.416 µM); in the data set on Candida albicans [5] it was 16 µg/mL (≈ 53.3 µM); in the data set on Candida albicans [6] it was more than 16 µg/mL; in the data set with Candida albicans [7], more than 16 µg/mL; with Candida parapsilosis [10], 8 µg/mL (≈ 26.6 µM). Also, the MIC in the data set on Candida parapsilosis [11] turned out to be 0.5 µg/mL (≈ 1.66 µM); with Nakaseomyces glabratus [13], 8 µg/mL (≈ 26.6 µM). The viability at 24 h, 31.3 ug/mL in data set [8] was found to be 36.2%. Besides, in [9], the viability at 24 h, 0.5 ug/mL worked out at 93.6%. Also, the viability at 24 h, 62.5 ug/mL in data set [12] was 32.4%.
Take `C/C(=N\Nc1nc([C@@H](N)Cc2ccccc2)cs1)c1ccc2c(c1)CCC2`: the solubility in data set [2] amounted to 150 µM (≈ 56.5 µg/mL). For the same compound, the MIC with Nakaseomyces glabratus [3], in the data set with Nakaseomyces glabratus [4], in the data set on Candida albicans [5], with Candida albicans [6], with Candida albicans [7] and with Candida parapsilosis [10] was more than 16 µg/mL in each case. Besides, the MIC in the data set with Candida parapsilosis [11] and in the data set with Nakaseomyces glabratus [13] was more than 16 µg/mL in each case.
In turn, `C/C(=N\Nc1nc([C@@H]2CCCN2)cs1)c1ccc2c(c1)CCC2` came in with a solubility in [2] of 900 µM (≈ 294 µg/mL). Further, the MIC in the data set on Nakaseomyces glabratus [3], in the data set on Nakaseomyces glabratus [4], in the data set with Candida albicans [5], with Candida albicans [6], in the data set with Candida albicans [7] and in the data set on Candida parapsilosis [10] was more than 16 µg/mL each time. For the same compound, the MIC was more than 16 µg/mL in the data set on Candida parapsilosis [11] and 16 µg/mL (≈ 49 µM) in the data set on Nakaseomyces glabratus [13].
Turning to `COc1ccc(O)c(-c2csc(N/N=C(/C)C3CCc4ccccc43)n2)c1` (stereo not given), in [2], the solubility was less than 50 µM. The MIC with Nakaseomyces glabratus [3], in the data set on Nakaseomyces glabratus [4], with Candida albicans [5], in the data set with Candida albicans [6], with Candida albicans [7] and in the data set with Candida parapsilosis [10] was more than 16 µg/mL in each case. For the same compound, the results for the MIC in the data set on Candida parapsilosis [11] and in the data set with Nakaseomyces glabratus [13] were more than 16 µg/mL and 16 µg/mL (≈ 42.2 µM), respectively.
